# Data as given in article PMC7606181 (Acta Pharmaceutica Sinica. B, 2019).
# Legend:
# [1] = system: red blood cell (RBC) suspension from mouse; assay: Hemolysis assay; type: cell-based; conditions: 0.3% Triton
# 4T1 cells [2] = assay: Cytotoxicity MTT assay; type: cell-based, mouse
# [3] = system: platelets adhering to 4T1 cells; assay: Interaction of tumor cells with platelets; type: cell-based, mouse; conditions: LMWH-equivalent 80 μg/mL, compared with PBS group
# In short: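 4T1 cells at about 80% confluency were pre-incubated 20 min with test agents or PBS (LMWH-equivalent 80 μg/mL). Washed platelets from fresh blood were labelled with 5 μmol/L calcein AM, added, and co-cultured 2 h. After washing, cells were lysed in DMSO and fluorescence read at Ex 490 / Em 515 nm.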
# MMP-9 [4] = assay: Detection of MMP-9 by Western blot in 4T1 cells; type: cell-based, mouse; conditions: 24 h, LT 100 μg/mL, LMWH 60 μg/mL
# In short: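 4T1 cells at about 60% confluency were exposed for 24 h to fresh medium containing test agents or PBS. Lysates were centrifuged at 15,700×g, 4 °C, 15 min. Supernatant proteins were run on 6% SDS-PAGE and blotted to PVDF. Blots were probed with MMP-9 antibody and HRP-labelled anti-goat secondary, then imaged.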
# Content of GEM = type: physicochemical; conditions: toluidine blue spectrophotometry
# In short: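 LMWH content: samples at 40 μg/mL were mixed with 0.005% toluidine blue in PBS (pH 7.4) and shaken 30 s. Hexane was added and shaken 1 min, and the aqueous layer was read at 630 nm. GEM content: acid/CuCl2 hydrolysis at 70 °C for 12 h, then filtration and C18 HPLC. Mobile phase was ammonium acetate pH 5.7/methanol 90:10 at 1 mL/min, UV 268 nm.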
# 4T1 tumor-bearing mice = assay: In vivo tumor-targeting assay and biodistribution; set-up: species or system BALB/c mice; conditions: i.v.
# In short: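 Female BALB/c mice (about 5 weeks) carried mammary-pad 4T1 tumours (1 × 10^6 cells) and were used on day 10. Groups (n = 9) got PBS, DiD-loaded micelles or free DiD in propylene glycol/PBS 1:1, at 20 μg DiD per mouse via tail vein. Whole-body imaging at 1–24 h; ex vivo organ imaging at 4, 8 and 24 h (3 per point); confocal of 24 h tumour sections.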
# 4T1 solid tumor = assay: In vivo anti-tumor assay, 4T1 solid tumor model; set-up: species or system BALB/c mice; conditions: day 18
# In short: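 Female BALB/c mice received 1 × 10^6 4T1 cells in the mammary pad. From day 5 they were grouped (n = 6) and dosed via tail vein with PBS or test preparations. Doses were GEM-equivalent 4 mg/kg and LMWH-equivalent 18.4 mg/kg, every 2 days for 5 doses. On day 18, tumours and major organs were taken for H&E staining.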
# Tail bleeding assay = type: in vivo, BALB/c mice; conditions: mice, i.v., LMWH-equivalent 20 mg/kg, 30 min after injection, versus PBS
# In short: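 Mice were split into 3 groups (n = 3): PBS or test agents i.v. at LMWH-equivalent 20 mg/kg. At 30 min, 3 mm of tail tip was cut and the tail immersed in PBS at 37 °C. The endpoint was time to complete cessation of bleeding.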
# 4T1 cells [5] = assay: Scratch healing assay; type: cell-based, mouse; conditions: 12 h
# In short: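 4T1 monolayers at about 90% confluence were scratched in a straight line and rinsed with PBS. They were then incubated 12 h in medium with PBS or test agents (GEM-equivalent 0.1 μg/mL). Images were taken at 0 and 12 h, and healing rate was calculated by image analysis.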
# MMP-9 [6] = conditions: cited from earlier work
# [7] = Hematological analysis and serum biochemical analysis; type: in vivo, BALB/c mice; conditions: mice, i.v., GEM-equivalent 4 mg/kg, 5 times
# In short: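 Mice were split into 4 groups (n = 3): PBS or test preparations i.v. at GEM-equivalent 4 mg/kg, every 2 days for 5 doses. After treatment, blood was taken for haematology and serum for biochemistry.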
# Pharmacokinetic assay = type: in vivo, BALB/c mice
# [8] = HE staining of major organs; type: in vivo, BALB/c mice; conditions: after treatment, compared with PBS group
# [9] = Long-term stability in water at 4 °C; type: physicochemical
# In short: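 Micelle solutions at 0.5 mg/mL in water were stored at 4 °C, alongside a TPGS-stabilised prodrug formulation as control. Appearance and particle size were recorded until precipitation appeared.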
# [10] = female, BALB/c, mouse, plasma, iv, 4 mg/kg
molecule,measurement,setting,value
Triton,erythrocyte lysis (positive control),[1],complete cell lysis
LMWH-TOS [LT],cell viability,4T1 cells [2]; up to 250 μg/mL,almost did not affect cell viability
same,number of adhesive platelets on tumor cells,[3],significantly decreased
same,MMP-9 secreted by 4T1 cells,MMP-9 [4],significantly inhibited
same,content of LMWH,Content of GEM,47%
"CCCCCCCCCCCCCCCCCCN1C(=CC=CC=CC2=[N+](CCCCCCCCCCCCCCCCCC)c3ccccc3C2(C)C)C(C)(C)c2ccccc21 [free DiD, 1,1′-dioctadecyl-3,3,3′,3′-tetramethylindodicarbocyanine]",main site of signal,4T1 tumor-bearing mice,mainly showed in liver
low-molecular-weight heparin [LMWH],HE staining of tumor,4T1 solid tumor,retained their complete microstructures
same,number of adhesive platelets on tumor cells,[3],significantly decreased
same,bleeding time,Tail bleeding assay,no significant difference
same,MMP-9 secreted by 4T1 cells,MMP-9 [4],did not have obvious effect
same,"scratch healing rate (in words, versus PBS)",4T1 cells [5],healing rates decreased
"Cc1c(C)c2c(c(C)c1OC(=O)CCC(=O)O)CC[C@@](C)(CCC[C@H](C)CCC[C@H](C)CCCC(C)C)O2 [TOS, D-α-tocopherol succinate]",secretion of MMP-9 in B16F10 cells,MMP-9 [6],inhibited
"Nc1ccn([C@@H]2O[C@H](CO)[C@@H](O)C2(F)F)c(=O)n1 [GEM, Gemcitabine]",cytotoxicity,"4T1 cells [2]; MTT, 48 h",concentration-dependent cytotoxicity
same,relative cytotoxicity,4T1 cells [2]; concentration of GEM more than 0.037 μg/mL,more cytotoxic than GLT
same,levels of CK (creatine kinase) in serum,[7],increased
same,number of white blood cells (WBC) and neutrophilic granulocyte (Gran),[7]; compared with PBS group,decrease
same,clearance,Pharmacokinetic assay; [10],5.67 mL/min/kg
same,half-life,Pharmacokinetic assay; [10],36.9 ± 2.22 min
same,V1,"Pharmacokinetic assay; mice, i.v., GEM-equivalent 4 mg/kg, plasma GEM",0.027 ± 0.015 L/kg
same,"scratch healing rate (in words, versus PBS)",4T1 cells [5],healing rates decreased
same,HE staining of other organs,[8],myocardial rupture and glomerular effusion
"Cc1c(C)c2c(c(C)c1OC(=O)CCC(=O)Nc1ccn(C3OC(CO)C(O)C3(F)F)c(=O)n1)CCC(C)(CCCC(C)CCCC(C)CCCC(C)C)O2 (stereo not shown) [GT, GEM-TOS]","long-term stability (appearance, particle size)",[9],aggregated to form precipitates in 6 h
